Data as given in ChEMBL document CHEMBL1833943, “Synthesis and structure-activity relationships of varied ether linker analogues of the antitubercular drug (6S)-2-nitro-6-{[4-(trifluoromethoxy)benzyl]oxy}-6,7-dihydro-5h-imidazo[2,1-b][1,3]oxazine (PA-824)” (J Med Chem, 2011).
≈ marks a conversion by molar mass, not a printed value.

Key:
[1] = Aqueous solubility of the compound in water at pH 7 by HPLC analysis; assay type: physicochemical
In short: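 Solubility measured in water at pH 7 and 20 °C, quantified by HPLC.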

[2] = tested on: Mycobacterium tuberculosis; assay: Antituberculosis activity against Mycobacterium tuberculosis H37Rv under aerobic conditions by microplate alamar blue assay; assay type: functional
[3] = tested on: Mycobacterium tuberculosis; assay: Antituberculosis activity against Mycobacterium tuberculosis H37Rv under anaerobic conditions by fluorescence based low-oxygen-recovery assay; assay type: functional
[4] = Metabolic stability in CD1 mouse liver microsomes at 1 uM measured as compound remaining after 1 hr by LC/MS/MS analysis; assay type: ADME, Microsome; details: read-out: Stability
[5] = Metabolic stability in human liver microsomes at 1 uM measured as compound remaining after 1 hr by LC/MS/MS analysis; assay type: ADME, Microsome; details: read-out: Stability
[6] = tested on: Mycobacterium tuberculosis; assay: Antituberculosis activity against Mycobacterium tuberculosis H37Rv infected in BALB/c mouse acute infection model assessed as fold reduction in bacterial CFU in lungs at 100 mg/kg, po administered for 5 days a week for 3 weeks beginning on day 11 postinfection relative to PA-824; assay type: functional
In short: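 Mice with acute M. tb infection dosed orally at 100 mg/kg daily, 5 days each week, standard 3 week assay. Lung CFUs counted. Value is the fold CFU decrease for the compound divided by the fold CFU decrease for the internal reference standard run in the same experiment.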

[7] = Aqueous solubility of the compound in 0.1 M hydrochloric acid at pH 1 by HPLC analysis; assay type: physicochemical
[8] = Metabolic stability in human liver microsomes at 1 uM measured as compound remaining after 45 mins by LC/MS/MS analysis; assay type: ADME, Microsome; details: read-out: Stability
Mus musculus = assay: Toxicity in Mycobacterium tuberculosis H37Rv infected BALB/c mouse at 100 mg/kg, po administered for 5 days a week for 3 weeks beginning on day 11 postinfection; assay type: organism-based; design: dose 100 mg/kg, route oral; details: in vivo
[9] = tested on: Mycobacterium tuberculosis; assay: Antituberculosis activity against Mycobacterium tuberculosis H37Rv infected in BALB/c mouse chronic infection model assessed as fold reduction in bacterial CFU in lungs at 100 mg/kg, po administered for 5 days a week for 3 weeks beginning on day 70 postinfection relative to OPC-67683; assay type: functional
In short: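 Chronic M. tb infection model with dosing starting ~70 days post infection, once bacteria are in a plateau phase of growth. Oral 100 mg/kg daily, 5 days/week, 3 weeks. Lung CFUs counted. Value is the fold CFU reduction for the compound relative to the fold reduction for the reference agent.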

SMILES | solubility [1] | MIC [2] | MIC [3] | remaining at 1 h, 1 µM [4] | remaining at 1 h, 1 µM [5] | remaining at 0.75 h, 1 µM [8] | other results
O=[N+]([O-])c1cn2c(n1)OC[C@@H](OCC#Cc1ccc(-c3ccc(OC(F)(F)F)cc3)nc1)C2 | 0.72 µg/mL (≈ 1.56 µM) | 0.09 µM (≈ 0.0414 µg/mL) | 0.52 µM (≈ 0.239 µg/mL) | 90% | 93% | – | fold change (FC) [6]: 1; solubility [7]: 4 µg/mL (≈ 8.69 µM)
C[C@@H](O[C@@H]1COc2nc([N+](=O)[O-])cn2C1)c1ccc(OC(F)(F)F)cc1 | – | – | – | – | – | 60% | –
C[C@H](O[C@@H]1COc2nc([N+](=O)[O-])cn2C1)c1ccc(OC(F)(F)F)cc1 | – | – | – | – | – | 73% | –
CC(O[C@@H]1COc2nc([N+](=O)[O-])cn2C1)c1ccc(-c2ccc(OC(F)(F)F)cc2)cc1 (some centres not stated) | 0.84 µg/mL (≈ 1.87 µM) | 0.19 µM (≈ 0.0854 µg/mL) | 1.5 µM (≈ 0.674 µg/mL) | 92% | 100% | – | Activity (Mus musculus): Toxic
O=[N+]([O-])c1cn2c(n1)OC[C@@H](OCc1ccc(OC(F)(F)F)cc1)C2 [PRETOMANID] | – | – | – | – | – | 93% | fold change (FC) [9]: 0.14
